The values that follow come from ChEMBL document CHEMBL1154121, “alpha-Substituted norstatines as the transition-state mimic in inhibitors of multiple digestive vacuole malaria aspartic proteases” (Bioorg Med Chem, 2009).

Activity calls are given as the source filed them. No cut-off for these calls is given here. Some results are limits rather than exact numbers.

T1 sequence (P07339 65-162 limits assumed): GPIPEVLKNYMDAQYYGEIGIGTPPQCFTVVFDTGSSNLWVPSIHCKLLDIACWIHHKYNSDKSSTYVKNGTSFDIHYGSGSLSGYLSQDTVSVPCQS
T1 sequence (P07339 169-412 limits assumed): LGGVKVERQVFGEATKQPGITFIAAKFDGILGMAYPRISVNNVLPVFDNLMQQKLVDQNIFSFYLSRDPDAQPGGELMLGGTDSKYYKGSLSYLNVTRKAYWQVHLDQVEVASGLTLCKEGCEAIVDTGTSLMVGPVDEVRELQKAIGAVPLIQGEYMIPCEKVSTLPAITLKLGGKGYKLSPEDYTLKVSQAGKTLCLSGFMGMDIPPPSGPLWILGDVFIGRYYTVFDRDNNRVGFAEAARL
Sequence of Beta-secretase 1 (Homo sapiens) (P56817 whole entry): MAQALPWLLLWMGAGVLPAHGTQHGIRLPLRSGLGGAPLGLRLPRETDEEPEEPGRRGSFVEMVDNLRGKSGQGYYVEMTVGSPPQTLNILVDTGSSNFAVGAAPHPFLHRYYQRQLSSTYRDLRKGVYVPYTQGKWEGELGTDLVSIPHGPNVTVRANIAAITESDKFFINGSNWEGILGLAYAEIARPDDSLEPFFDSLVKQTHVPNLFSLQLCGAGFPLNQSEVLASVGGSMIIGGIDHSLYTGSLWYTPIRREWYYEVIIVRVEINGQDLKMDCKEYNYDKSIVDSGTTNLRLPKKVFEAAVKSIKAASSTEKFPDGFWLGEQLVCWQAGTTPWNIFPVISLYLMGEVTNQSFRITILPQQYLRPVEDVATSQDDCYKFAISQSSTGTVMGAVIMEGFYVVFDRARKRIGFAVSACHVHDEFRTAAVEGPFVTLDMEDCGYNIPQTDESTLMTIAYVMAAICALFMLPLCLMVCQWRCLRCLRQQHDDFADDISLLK

System in one assay: not listed separately
The assay is described as follows: Inhibition of Plasmodium ovale plasmepsin-4 expressed in Escherichia coli BL21 (DE3) by spectrophotometric assay with chromogenic substrate.
As for `Cc1cccc(C)c1OCC(=O)NCC(O)(CCc1ccccc1)C(=O)N1CCC[C@H]1C(=O)N[C@H]1c2ccccc2C[C@H]1O` (stereo in doubt; (A)-19), the Ki (in general, a measure of affinity in units of concentration, obtained from inhibition or displacement) came out at 7.2 µM.
Same read-out and setting: next, `Cc1cccc(C)c1OCC(=O)NC[C@](O)(CCc1ccccc1)C(=O)N1CSC(C)(C)[C@@H]1C(=O)N[C@H]1c2ccccc2C[C@H]1O`: 0.88 µM.
Still for that read-out and setting: with `Cc1cccc(C)c1OCC(=O)NC[C@@](O)(Cc1ccccc1)C(=O)N1CSC(C)(C)[C@H]1C(=O)N[C@H]1c2ccccc2C[C@H]1O` the figure was 0.11 µM; with `Cc1cccc(C)c1OCC(=O)NCC(O)(CCc1ccccc1)C(=O)N1CCC[C@H]1C(=O)N[C@H]1c2ccccc2C[C@H]1O` (stereo in doubt; (B)-19), 10.3 µM.
The same measure, in the same setting: with `Cc1cccc(C)c1OCC(=O)NC[C@](O)(CCc1ccccc1)C(=O)N1CSC(C)(C)[C@H]1C(=O)N[C@H]1c2ccccc2C[C@H]1O` the figure was 6.5 µM.

For another assay, the target named is Aspartic protease PM4 (Plasmodium vivax, UniProt O60989). The assay is described as follows: Inhibition of Plasmodium vivax plasmepsin-4 expressed in Escherichia coli BL21 (DE3) by spectrophotometric assay with chromogenic substrate.
Sequence of Aspartic protease PM4 (O60989 whole entry): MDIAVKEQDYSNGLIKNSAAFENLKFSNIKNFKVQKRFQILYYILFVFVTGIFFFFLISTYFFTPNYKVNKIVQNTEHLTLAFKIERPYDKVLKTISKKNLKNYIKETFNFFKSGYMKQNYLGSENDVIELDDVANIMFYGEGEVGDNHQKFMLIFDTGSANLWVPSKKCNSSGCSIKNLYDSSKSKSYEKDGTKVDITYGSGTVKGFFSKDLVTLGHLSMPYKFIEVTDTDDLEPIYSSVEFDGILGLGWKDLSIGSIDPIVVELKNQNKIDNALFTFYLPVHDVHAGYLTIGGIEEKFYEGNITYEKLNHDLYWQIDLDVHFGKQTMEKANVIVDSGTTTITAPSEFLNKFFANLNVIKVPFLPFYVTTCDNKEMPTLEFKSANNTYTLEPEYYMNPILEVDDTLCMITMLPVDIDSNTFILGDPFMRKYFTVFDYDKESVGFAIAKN
`Cc1cccc(C)c1OCC(=O)NCC(O)(CCc1ccccc1)C(=O)N1CCC[C@H]1C(=O)N[C@H]1c2ccccc2C[C@H]1O` (stereo in doubt; (A)-19) had an inhibitory constant (Ki) of 2.2 µM.
The same measure, in the same setting: with `Cc1cccc(C)c1OCC(=O)NC[C@](O)(CCc1ccccc1)C(=O)N1CSC(C)(C)[C@@H]1C(=O)N[C@H]1c2ccccc2C[C@H]1O` the figure was 0.34 µM; with `Cc1cccc(C)c1OCC(=O)NC[C@@](O)(Cc1ccccc1)C(=O)N1CSC(C)(C)[C@H]1C(=O)N[C@H]1c2ccccc2C[C@H]1O`, 0.16 µM; with `Cc1cccc(C)c1OCC(=O)NCC(O)(CCc1ccccc1)C(=O)N1CCC[C@H]1C(=O)N[C@H]1c2ccccc2C[C@H]1O` (stereo in doubt; (B)-19), 1.3 µM.
The compound `Cc1cccc(C)c1OCC(=O)NC[C@](O)(CCc1ccccc1)C(=O)N1CSC(C)(C)[C@H]1C(=O)N[C@H]1c2ccccc2C[C@H]1O` displayed an inhibition constant Ki of 2.2 µM.

System in the next assay: not listed separately
The assay is described as follows: Inhibition of Plasmodium malariae plasmepsin-4 expressed in Escherichia coli BL21 (DE3) by spectrophotometric assay with chromogenic substrate.
`Cc1cccc(C)c1OCC(=O)NCC(O)(CCc1ccccc1)C(=O)N1CCC[C@H]1C(=O)N[C@H]1c2ccccc2C[C@H]1O` (stereo in doubt; (A)-19): the Ki came to 14.5 µM.
`Cc1cccc(C)c1OCC(=O)NC[C@](O)(CCc1ccccc1)C(=O)N1CSC(C)(C)[C@@H]1C(=O)N[C@H]1c2ccccc2C[C@H]1O` returned an inhibition constant (Ki) of 1.6 µM.
In the case of `Cc1cccc(C)c1OCC(=O)NC[C@@](O)(Cc1ccccc1)C(=O)N1CSC(C)(C)[C@H]1C(=O)N[C@H]1c2ccccc2C[C@H]1O`, the affinity, expressed as Ki, was 0.26 µM.
On the same count and under the same terms, with `Cc1cccc(C)c1OCC(=O)NCC(O)(CCc1ccccc1)C(=O)N1CCC[C@H]1C(=O)N[C@H]1c2ccccc2C[C@H]1O` (stereo in doubt; (B)-19) the figure was 13 µM; with `Cc1cccc(C)c1OCC(=O)NC[C@](O)(CCc1ccccc1)C(=O)N1CSC(C)(C)[C@H]1C(=O)N[C@H]1c2ccccc2C[C@H]1O`, above 20 µM.

Another assay addresses Beta-secretase 1 (Homo sapiens) (UniProt P56817). The assay is described as follows: Inhibition of human BACE1 at < 10 uM.
As for `Cc1cccc(C)c1OCC(=O)NC[C@@](O)(Cc1ccccc1)C(=O)N1CSC(C)(C)[C@H]1C(=O)N[C@H]1c2ccccc2C[C@H]1O`, the outcome was inactive.

The target in another assay is T1, Cathepsin D (Homo sapiens, UniProt P07339). The assay is described as follows: Inhibition of human liver cathepsin D. The method, boiled down:
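Human liver cathepsin D activated 20 min at 37 °C in 100 mM sodium acetate pH 4.5, 10% glycerol, 0.01% Tween 20. Inhibitor serially diluted in DMSO (1% final) added before 3 µM DABCYL-Glu-Arg-Nle-Phe-Leu-Ser-Phe-Pro-EDANS; fluorescence increase read over 10 min. IC50 from Langmuir isotherm assuming competitive inhibition, converted to Ki via IC50/(1+[S]/Km); top concentration limited to 10.0 µM by inhibitor fluorescence.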
Compound `Cc1cccc(C)c1OCC(=O)NCC(O)(CCc1ccccc1)C(=O)N1CCC[C@H]1C(=O)N[C@H]1c2ccccc2C[C@H]1O` (stereo in doubt; (A)-19) came in with an inhibition constant (Ki) above 10 µM.
The same measure, in the same setting: with `Cc1cccc(C)c1OCC(=O)NC[C@](O)(CCc1ccccc1)C(=O)N1CSC(C)(C)[C@@H]1C(=O)N[C@H]1c2ccccc2C[C@H]1O` the figure was above 10 µM.
The same measure, in the same setting: with `Cc1cccc(C)c1OCC(=O)NC[C@@](O)(Cc1ccccc1)C(=O)N1CSC(C)(C)[C@H]1C(=O)N[C@H]1c2ccccc2C[C@H]1O` the figure was above 10 µM; with `Cc1cccc(C)c1OCC(=O)NC[C@](O)(CCc1ccccc1)C(=O)N1CSC(C)(C)[C@H]1C(=O)N[C@H]1c2ccccc2C[C@H]1O`, above 10 µM.

In a further assay the target is Plasmepsin II (Plasmodium falciparum, UniProt P46925). As to the kind of experiment: Inhibition of Plasmodium falciparum plasmepsin-2 expressed in Escherichia coli BL21 (DE3) by spectrophotometric assay with chromogenic substrate.
Sequence of Plasmepsin II (P46925 whole entry): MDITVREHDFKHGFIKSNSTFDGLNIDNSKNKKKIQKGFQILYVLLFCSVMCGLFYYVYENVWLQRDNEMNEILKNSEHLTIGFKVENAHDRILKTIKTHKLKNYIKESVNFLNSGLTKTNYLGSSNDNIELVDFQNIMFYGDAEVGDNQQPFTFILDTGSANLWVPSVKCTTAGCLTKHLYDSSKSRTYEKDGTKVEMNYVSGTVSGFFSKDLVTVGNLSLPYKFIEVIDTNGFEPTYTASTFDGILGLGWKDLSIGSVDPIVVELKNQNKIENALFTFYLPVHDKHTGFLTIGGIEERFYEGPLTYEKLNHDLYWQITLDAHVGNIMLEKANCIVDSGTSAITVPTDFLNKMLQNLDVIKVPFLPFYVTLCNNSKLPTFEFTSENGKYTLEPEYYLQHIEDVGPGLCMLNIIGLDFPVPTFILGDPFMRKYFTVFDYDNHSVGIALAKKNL
In the case of `Cc1cccc(C)c1OCC(=O)NCC(O)(CCc1ccccc1)C(=O)N1CCC[C@H]1C(=O)N[C@H]1c2ccccc2C[C@H]1O` (stereo in doubt; (A)-19), the Ki is above 20 µM.
Still for that read-out and setting: with `Cc1cccc(C)c1OCC(=O)NC[C@](O)(CCc1ccccc1)C(=O)N1CSC(C)(C)[C@@H]1C(=O)N[C@H]1c2ccccc2C[C@H]1O` the figure was 7.6 µM; with `Cc1cccc(C)c1OCC(=O)NC[C@@](O)(Cc1ccccc1)C(=O)N1CSC(C)(C)[C@H]1C(=O)N[C@H]1c2ccccc2C[C@H]1O`, above 20 µM; with `Cc1cccc(C)c1OCC(=O)NCC(O)(CCc1ccccc1)C(=O)N1CCC[C@H]1C(=O)N[C@H]1c2ccccc2C[C@H]1O` (stereo in doubt; (B)-19), above 20 µM.
The same measure, in the same setting: with `Cc1cccc(C)c1OCC(=O)NC[C@](O)(CCc1ccccc1)C(=O)N1CSC(C)(C)[C@H]1C(=O)N[C@H]1c2ccccc2C[C@H]1O` the figure was 7.4 µM.

System in the next assay: not listed separately
As to the kind of experiment: Inhibition of Plasmodium falciparum plasmepsin-4 expressed in Escherichia coli BL21 (DE3) by spectrophotometric assay with chromogenic substrate.
`Cc1cccc(C)c1OCC(=O)NCC(O)(CCc1ccccc1)C(=O)N1CCC[C@H]1C(=O)N[C@H]1c2ccccc2C[C@H]1O` (stereo in doubt; (A)-19) registered a Ki of 30.2 µM.
Turning to `Cc1cccc(C)c1OCC(=O)NC[C@](O)(CCc1ccccc1)C(=O)N1CSC(C)(C)[C@@H]1C(=O)N[C@H]1c2ccccc2C[C@H]1O`, the inhibition constant (Ki) was found to be 10.7 µM.
Same read-out and setting: next, `Cc1cccc(C)c1OCC(=O)NC[C@@](O)(Cc1ccccc1)C(=O)N1CSC(C)(C)[C@H]1C(=O)N[C@H]1c2ccccc2C[C@H]1O`: 0.7 µM.
Same read-out and setting: with `Cc1cccc(C)c1OCC(=O)NCC(O)(CCc1ccccc1)C(=O)N1CCC[C@H]1C(=O)N[C@H]1c2ccccc2C[C@H]1O` (stereo in doubt; (B)-19) the figure was 26.9 µM.
On the same count and under the same terms, next, `Cc1cccc(C)c1OCC(=O)NC[C@](O)(CCc1ccccc1)C(=O)N1CSC(C)(C)[C@H]1C(=O)N[C@H]1c2ccccc2C[C@H]1O`: 5.5 µM.

The next assay addresses T1, Cathepsin D. The assay is described as follows: Ratio of compound Ki to KNI-10006 Ki for human liver cathepsin D.
For the compound `Cc1cccc(C)c1OCC(=O)NC[C@](O)(CCc1ccccc1)C(=O)N1CSC(C)(C)[C@@H]1C(=O)N[C@H]1c2ccccc2C[C@H]1O`, the Ratio Ki stood at 5000.
On the same count and under the same terms, next, `Cc1cccc(C)c1OCC(=O)NC[C@@](O)(Cc1ccccc1)C(=O)N1CSC(C)(C)[C@H]1C(=O)N[C@H]1c2ccccc2C[C@H]1O`: 5000; `Cc1cccc(C)c1OCC(=O)NC[C@](O)(CCc1ccccc1)C(=O)N1CSC(C)(C)[C@H]1C(=O)N[C@H]1c2ccccc2C[C@H]1O`: 5000.
